# High-throughput results (PubChem BioAssay)
# A selection: hits, their analogues and other compounds. The true share with any hit is near 1.8%.
# GalR3 antag: GalR3 antagonists in HEK293 cells, primary screen, cell-based, fluorescence readout; Galanin receptor type 3 (Homo sapiens), O60755; HEK293 GalR3-CNG cAMP membrane potential fluorescence; galR3 body fused to GalR1 C-terminus; AID 651719, 2012; 360,000 compounds, 0.44% hits; inhibition, % at 3 µM;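 active = inhibition above the screen-wide average plus 3 SD, cut at about 13% in these data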;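 note: forskolin and galanin both at EC90 stimulate the cells; cAMP rise reported by CNG channel membrane potential dye signal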
# Target sequence (O60755 1-299 limits assumed): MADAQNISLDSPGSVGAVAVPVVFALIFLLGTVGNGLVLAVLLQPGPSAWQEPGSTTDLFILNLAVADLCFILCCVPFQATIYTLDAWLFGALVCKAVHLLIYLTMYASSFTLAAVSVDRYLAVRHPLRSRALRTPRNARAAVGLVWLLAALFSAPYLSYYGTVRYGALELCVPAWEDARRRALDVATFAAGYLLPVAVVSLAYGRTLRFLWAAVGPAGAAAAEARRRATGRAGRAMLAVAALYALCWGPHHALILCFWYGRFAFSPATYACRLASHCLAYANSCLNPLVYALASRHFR
# 697 NFkB inh: inhibitors of PMA/ionomycin-induced NF-kB reporter, 697 cells, primary screen, B-cell NF-kB inhibitor project, cell-based, luminescence, uHTS; inhibition, % at 4 µM; 330,000 compounds, 0.33% hits; 697 B-cell NF-kB luciferase reporter, 16 h; in the data active = inhibition above about 35%
# NR2E3 ag-1: NR2E3 agonists in two-hybrid cells, primary screen, cell-based, luminescence, CHO-S, Gal4-NCOR/VP16-NR2E3 | luciferase | inhibition of corepressor binding, % at 3.98 µM | Photoreceptor-specific nuclear receptor (Homo sapiens), Q9Y5X4 | 360,000 compounds, 0.35% hits;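 active = inhibition above the mean of all tested compounds plus 3 SD, cut at about 70% in these data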;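 note: higher means lower luciferase signal from less NR2E3 corepressor binding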
# Target sequence (Q9Y5X4 whole entry, looked up, the tested form may be a part): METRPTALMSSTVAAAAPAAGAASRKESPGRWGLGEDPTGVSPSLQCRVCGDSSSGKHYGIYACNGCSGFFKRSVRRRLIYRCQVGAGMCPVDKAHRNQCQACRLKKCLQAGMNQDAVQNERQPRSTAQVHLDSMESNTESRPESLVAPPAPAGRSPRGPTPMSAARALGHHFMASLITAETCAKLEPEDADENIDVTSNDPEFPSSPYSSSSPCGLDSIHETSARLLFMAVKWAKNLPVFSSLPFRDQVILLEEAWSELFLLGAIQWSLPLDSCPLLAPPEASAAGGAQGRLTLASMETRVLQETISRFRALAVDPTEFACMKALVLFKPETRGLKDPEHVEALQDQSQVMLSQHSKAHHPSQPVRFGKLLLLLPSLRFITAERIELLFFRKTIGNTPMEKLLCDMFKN
# Jurkat NFkB inh: inhibitors of induced NF-kB luciferase reporter, primary screen, TCR NF-kB activation inhibitor project, cell-based, luminescence, uHTS; Jurkat, PMA/ionomycin-induced NF-kB luciferase reporter; inhibition, % at 4 µM; 330,000 compounds, 0.53% hits; AID 435003, 2010; in the data active = inhibition above about 50%
# NR2E3 ag-2: inhibitors of NR2E3-RetCOR corepressor binding, primary screen, NR2E3 agonist project, biochemical, TR-FRET, GST-NR2E3, biotin-RetCOR. Photoreceptor-specific nuclear receptor (Homo sapiens), Q9Y5X4. 1536-well. inhibition of corepressor binding, % at 4.78 µM. 320,000 compounds, 0.12% hits. AID 2300, 2010;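 active = percent inhibition above the cutoff of mean plus 3 SD of all tested compounds, set per screening campaign, cut at about 20% in these data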
#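 Test system: GST-NR2E3 and biotin-RetCOR proteins | Quantity: 1.35 nM GST-tagged NR2E3 final | Medium: Tris pH 7.5 | Also added: 7 nM biotin-RetCOR | Dosing: Compound at 4.8 µM, single dose | Timing: 5 h at 4 °C | Detection: Time-resolved FRET | Read-out basis: Percent inhibition | Benchmarks: Biotin wells as high control, 0.6% DMSO wells as low control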
# Gli-Sufu block: Gli-Sufu pathway antagonists, primary screen, luciferase luminescence, Sufu-KO-LIGHT cells, uHTS. AID 588413, 2011. inhibition, % at 5 µM. 340,000 compounds, 0.74% hits. Sufu-KO-LIGHT fibroblasts, Gli luciferase reporter luminescence;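 active = inhibition above about 55%, limit read from the data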
# Gli antag conf: Gli-SUFU pathway antagonists, confirmation, single concentration, luciferase luminescence, Sufu-KO-LIGHT cells; 2,500 compounds, 40% hits; Gli luciferase reporter; shares compounds with Gli-Sufu block; inhibition, % at 5 µM;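 active = mean inhibition at 5 µM reaching about 45%, limit read from the data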
# Gli cytotox: cytotoxicity in Sufu-KO-LIGHT cells, confirmation, cytotoxicity control for Gli-SUFU antagonist project, cell-based, ATP luminescence, single concentration; shares compounds with Gli-Sufu block; cytotoxicity, % at 5 µM; 2,500 compounds, 32% hits; AID 651994, 2013;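 active = mean cytotoxicity at 5 µM above about 25%, limit read from the data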;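 note: cells exposed to compound overnight for roughly 16 to 18 hours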
# Wnt3a cs: Wnt3a reporter signal inhibition, confirmation, counter-screen for Gli-SUFU antagonist project, Wnt-LIGHT cells, luminescence, single concentration | AID 651995, 2013 | shares compounds with Gli-Sufu block | inhibition, % at 6.25 µM | Wnt3a-driven luciferase reporter | 2,500 compounds, 20% hits;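 active = mean inhibition above about 25%, limit read from the data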
# Numbers stand for hits; - = inactive; . = no result shown; ! = not confirmed by another sample.
SMILES,GalR3 antag,697 NFkB inh,NR2E3 ag-1,Jurkat NFkB inh,NR2E3 ag-2,Gli-Sufu block,Gli antag conf,Gli cytotox,Wnt3a cs
O=C(CSc1nc(=O)n2cc(Cl)ccc2n1)Nc1cccc2ccccc12,-,-,-,-,.,90.8,-,-,-
COc1ccccc1CN1Cc2ccccc2Oc2ccccc2S1(=O)=O,-,.,.,.,.,.,.,.,.
CN(C)S(=O)(=O)NCCNc1ccc(C(F)(F)F)cc1[N+](=O)[O-],-,-,-,-,-,97.8,-,-,-
NC(=O)c1sc2nc3c(cc2c1N)CCC3,-,-,-,-,-,-,.,.,.
CCOC(=O)/C(=C\Nc1cccc(OCc2ccccc2)c1)NC(=O)c1ccccc1,-,.,.,.,.,.,.,.,.
O=C1OCCC1Sc1nnc(-c2ccc(Cl)cc2Cl)o1 (stereo not drawn),-,-,-,-,-,-,67,-,78
O=C(Nc1nc(-c2ccc3ccccc3c2)cs1)C1CCN(S(=O)(=O)c2cccs2)CC1,-,-,-,-,-,-,.,.,.
CCOC(=O)N1CCN(C(=O)C2CCN(S(=O)(=O)N3CCCC3)CC2)CC1,-,-,-,-,-,56,-,-,-
COc1cc(C2C3=C(COC3=O)Oc3cc4c(cc32)OCO4)cc(OC)c1O (stereo not drawn),-,.,-,.,.,-,67,64,-
COC(=O)C1=C(C)N(Cc2cccc(C(F)(F)F)c2)C(=NCc2cccc(C(F)(F)F)c2)NC1c1ccc(Cl)cc1 (stereo not drawn),-,.,.,.,.,.,.,.,.
CN1CCN(NC(=O)c2ccc(Cl)s2)CC1,-,-,-,-,-,-,-,-,-
O=C1C(Cl)=C(N2CCCCC2)C(=O)N1c1ccccc1Cl,-,-,-,-,-,60,-,-,-
COc1ccc(/C=N\NC(=O)c2c(C)nc3ccc(Br)cn23)cc1,-,-,-,-,-,61,50,48,-
O=C(NCCc1ccccc1)c1ccc(Cl)c(S(=O)(=O)N2CCCC2)c1,.,-,-,-,-,-,.,.,.
Cc1c(C(C)C)c(=O)n(-c2ccc(S(=O)(=O)N3CCOCC3)cc2)n1C,-,-,-,-,-,-,.,.,.
CCOC(=O)c1cnc(Nc2nc3ccccc3o2)nc1CSC(=S)N(CC)CC,-,-,-,-,-,69,-,-,-
CCc1[nH]c(=O)c(C#N)c2c1CCCC2,-,-,-,-,-,-,-,-,-
COc1ccc(-n2c(=O)/c(=C\c3cccs3)s/c2=C(/C#N)C(=O)N2CCN(C)CC2)cc1,-,-,-,-,-,57,-,-,-
CCCCn1c(=O)[nH]c(=O)c2c1nc(CN(C)Cc1cccc(OC)c1OC)n2CCC,-,.,-,.,.,63,-,-,-
Cc1cc(N2CCN(CC(C)(C)O)C[C@@H]2C)ccc1N1CCN(Cc2ccccc2)[C@@H](C)C1,-,.,.,.,.,.,.,.,.
CCc1cc(C(=O)N2CCCC(N3CCN(c4cccc(C(F)(F)F)c4)CC3)C2)n(C)n1 (stereo not drawn),-,-,-,-,-,55,-,-,-
CN(C)C1=NC[C@H](Cc2ccccc2)N1CCCC1CCCC1,-,-,-,-,-,56,-,31,-
COc1ccc(O)c(C(=O)c2cnc3c(c2)c(=O)[nH]c(=O)n3C)c1,-,-,-,-,-,57,-,-,33
COc1ccc(CCNC(=O)CCC(=O)Nc2ccc3nc(N4CCN(C)CC4)cc(C)c3c2)cc1OC,-,-,-,-,-,-,-,-,-
CC(C)COc1ccc(C/C(N)=N/n2cnnc2)cc1,-,-,-,-,-,62,46,-,26
SMILES,GalR3 antag,697 NFkB inh,NR2E3 ag-1,Jurkat NFkB inh,NR2E3 ag-2,Gli-Sufu block,Gli antag conf,Gli cytotox,Wnt3a cs
Cc1ccccc1C(=O)N1CCC[C@@H]1C(=O)N1CCC[C@H]1C(=O)NCc1ccccc1,-,.,.,.,.,.,.,.,.
CCN(Cc1ccccc1)Cc1ccc(OCc2ccccc2)cc1,-,-,-,-,-,59.0,-,-,-
COc1ccc(/C=N/NC(=O)c2nc(-c3ccccc3)n(-c3ccccc3)n2)c(O)c1,-,-,-,-,-,63,62,34,56
COc1ccc(CNC(=O)CN(C(=O)CCC(=O)Nc2ccccn2)c2ccc(C)cc2)cc1,-,-,-,-,-,-,.,.,.
CCN1CCN(C(=O)c2sc3nc(C)nc(N4CCC(C)CC4)c3c2C)CC1,-,-,-,-,-,-,.,.,.
Cc1cc(NCc2ccccn2)nc2ccccc12,-,-,-,-,-,-,.,.,.
CC(=O)c1ccc(NC(=O)Nc2ccc(NS(=O)(=O)c3ccc(C)cc3)cc2)cc1,-,-,-,-,-,75.2,-,-,25.0
COc1cccc(N2CCN(C(=O)C3CCN(S(=O)(=O)c4ccc5c(c4)oc(=O)n5C)CC3)CC2)c1,-,-,-,-,-,60.9,-,-,-
O=C(Nc1nc2ccc(Cl)cc2s1)C1CC1,-,-,-,-,-,-,.,.,.
Cc1cc(Cl)cc2sc(NC(=O)c3ccco3)nc12,.,-,-,-,-,-,.,.,.
O=Cc1cn(CC(O)CN2CCCCC2)c2ccccc12 (stereo not drawn),-,-,-,-,-,-,.,.,.
O=S1(=O)N[C@@H](Cc2ccccc2)COc2cc(N3CCCCC3)ccc21,-,.,.,.,.,.,.,.,.
Cc1ccc(NC(=O)c2ccc([N+](=O)[O-])o2)c(C)c1,-,-,-,-,-,-,.,.,.
COC(=O)[C@]12C[C@H](CC(=O)NCc3cccc4ccccc34)C(=O)N(CCC3=CCCCC3)C1=C[C@H](C(C)(C)C)O[C@@H]2C,-,.,.,.,.,.,.,.,.
O=C(Nc1ccc2oc(-c3ccccc3F)nc2c1)c1ccc2c(c1)OCCO2,-,-,-,-,-,-,-,-,-
CC(/C=C1\SC(=O)N(CCCC(=O)O)C1=O)=C\c1ccccc1,-,.,-,.,-,60,73,-,100
